Measurements taken from ChEMBL document CHEMBL5154905, “Reversible Monoacylglycerol Lipase Inhibitors: Discovery of a New Class of Benzylpiperidine Derivatives” (J Med Chem, 2022).
Activity calls are given as the source filed them. The rule behind the calls is not given here.

Assays:
[1] = Stability of the compound in pooled human plasma at 3 mM measured up to 24 hrs by UV/LC-MS assay; format: ADME, cell-free; conditions: read-out: Stability
[2] = Stability of the compound in MeOH solution at 500 uM measured up to 24 hrs by UV/LC-MS analysis; format: physicochemical
[3] = Apparent permeability of the compound in PBS buffer pH 7.4 assessed as membrane retention at 0.5 mM incubated for 5 hrs by PAMPA based UV/LC-MS analysis; format: ADME; conditions: pH 7.4, 5 h, 500 µM
[4] = Stability of the compound in PBS buffer at pH 7.4 at 500 uM measured up to 24 hrs by UV/LC-MS analysis; format: physicochemical; conditions: pH 7.4, 24 h
[5] = Aqueous solubility of compound at 1 mg/ml incubated for 24 hrs by LC-MS/MS analysis; format: physicochemical; conditions: buffer
[6] = test system: PDAC-3; experiment: Induction of apoptosis in human PDAC-3 cells at IC50 measured after 72 hrs by Annexin-V/FITC staining based assay; format: functional, cell-based
Outline: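 Fixed with paraformaldehyde, stained with annexin V/FITC in HEPES-buffered saline (pH 7.4) with 2.5 mM CaCl2. Fluorescence read at ex 485/em 535 nm and normalised to cell number from crystal violet staining (595 nm). Triplicate measurements, expressed relative to untreated control.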

[7] = test system: PDAC-3; experiment: Induction of apoptosis in human PDAC-3 cells assessed as increase in caspase-3 level at IC50 measured after 72 hrs by immunoassay; format: functional, cell-based
Outline: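 Cell extracts assayed with a human active caspase-3 ELISA; absorbance 450 nm minus 540 nm. Quantified against a recombinant human caspase-3 standard curve. Triplicate measurements, expressed relative to untreated cells.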

[8] = target: T1, Fatty-acid amide hydrolase 1 (Mus musculus) (UniProt O08914); experiment: Inhibition of FAAH in mouse brain membrane at 10 uM using TAMRA-FP serine hydrolase probe as substrate preincubated for 25 mins followed by substrate addition and measured after 25 mins SDS-PAGE analysis; format: cell membranes; conditions: time 50.0 min
T1 sequence (whole entry): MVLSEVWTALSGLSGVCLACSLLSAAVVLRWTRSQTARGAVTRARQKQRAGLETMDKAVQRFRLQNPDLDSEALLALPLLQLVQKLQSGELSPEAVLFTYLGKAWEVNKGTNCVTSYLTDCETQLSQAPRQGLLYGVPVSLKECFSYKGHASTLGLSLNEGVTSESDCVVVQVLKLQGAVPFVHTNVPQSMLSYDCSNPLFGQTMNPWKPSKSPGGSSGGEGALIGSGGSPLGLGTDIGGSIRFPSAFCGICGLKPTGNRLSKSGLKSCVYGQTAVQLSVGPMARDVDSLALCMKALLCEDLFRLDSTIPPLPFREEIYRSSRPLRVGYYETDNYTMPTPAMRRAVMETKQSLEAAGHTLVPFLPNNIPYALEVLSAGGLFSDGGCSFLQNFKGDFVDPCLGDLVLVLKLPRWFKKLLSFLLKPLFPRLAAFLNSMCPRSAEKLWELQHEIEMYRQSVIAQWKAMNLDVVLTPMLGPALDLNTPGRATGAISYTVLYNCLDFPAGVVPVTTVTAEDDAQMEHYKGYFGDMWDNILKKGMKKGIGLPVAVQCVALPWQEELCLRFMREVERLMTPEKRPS
Outline: (§1)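 Mouse half-brain membrane fraction (800g supernatants spun at 16000g, 4 °C; pellet in 50 mM Tris-HCl pH 7.4), diluted to 4 mg/mL in PBS. Preincubated 25 min at 25 °C with test agent (10 μM final) or DMSO, then TAMRA-FP (125 nM final) 25 min at 25 °C. Stopped in Laemmli buffer at 90 °C, run on 12% SDS-PAGE, in-gel fluorescence read. Coomassie confirmed loading. Three independent experiments.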

[9] = test system: PDAC-3; experiment: Antiproliferative activity against human PDAC-3 cells assessed as cell growth inhibition incubated for 72 hrs by sulforhodamine B assay; format: functional, cell-based
Outline: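 Primary PDAC3 culture in RPMI-1640 with 10% newborn calf serum, penicillin/streptomycin, 37 °C, 5% CO2. Seeded 5000 cells/well; after 24 h exposed 72 h to MAGL inhibitor (0.1–50 μM, DMSO stock diluted in medium).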

[10] = target: T2, Monoacylglycerol lipase ABHD6 (Mus musculus) (UniProt Q8R2Y0); experiment: Inhibition of ABHD6 in mouse brain membrane at 10 uM using TAMRA-FP serine hydrolase probe as substrate preincubated for 25 mins followed by substrate addition and measured after 25 mins SDS-PAGE analysis; format: cell membranes; conditions: time 50.0 min; outline: as §1
T2 sequence (whole entry): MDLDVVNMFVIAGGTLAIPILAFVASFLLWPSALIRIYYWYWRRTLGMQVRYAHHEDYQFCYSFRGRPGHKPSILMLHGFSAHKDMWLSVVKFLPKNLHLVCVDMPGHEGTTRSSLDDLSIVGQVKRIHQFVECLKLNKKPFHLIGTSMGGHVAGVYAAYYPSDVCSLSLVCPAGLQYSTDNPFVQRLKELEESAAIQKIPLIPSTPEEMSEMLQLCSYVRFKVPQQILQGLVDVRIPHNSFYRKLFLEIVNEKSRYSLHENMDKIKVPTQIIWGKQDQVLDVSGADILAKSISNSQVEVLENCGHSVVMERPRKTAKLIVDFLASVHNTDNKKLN

[11] = target: T3, Lysophosphatidylserine lipase ABHD12 (Mus musculus) (UniProt Q99LR1); experiment: Inhibition of ABHD12 in mouse brain membrane at 10 uM using TAMRA-FP serine hydrolase probe as substrate preincubated for 25 mins followed by substrate addition and measured after 25 mins SDS-PAGE analysis; format: cell membranes; conditions: time 50.0 min; outline: as §1
T3 sequence (whole entry): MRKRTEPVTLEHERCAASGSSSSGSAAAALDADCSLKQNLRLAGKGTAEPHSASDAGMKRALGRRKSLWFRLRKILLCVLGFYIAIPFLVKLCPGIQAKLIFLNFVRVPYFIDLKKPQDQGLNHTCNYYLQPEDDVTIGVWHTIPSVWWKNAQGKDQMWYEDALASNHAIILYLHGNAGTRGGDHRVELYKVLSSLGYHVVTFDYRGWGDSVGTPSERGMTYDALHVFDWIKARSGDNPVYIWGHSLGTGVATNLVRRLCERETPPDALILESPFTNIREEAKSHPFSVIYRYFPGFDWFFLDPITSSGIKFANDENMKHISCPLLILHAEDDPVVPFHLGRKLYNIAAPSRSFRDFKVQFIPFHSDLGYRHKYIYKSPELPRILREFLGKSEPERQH

[12] = Cytotoxicity against human hTERT-HPNE cells assessed as cell growth inhibition incubated for 72 hrs by sulforhodamine B assay; format: toxicity, cell-based
Outline: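 SRB growth-inhibition assay. Cells were seeded at 5000 per well and treated after 24 h, once a monolayer had formed, with MAGL inhibitors (0.1–50 μM) for 72 h. Cells were then fixed with trichloroacetic acid at 4 °C and stained with SRB. Bound dye was dissolved in Tris base and read at 490 and 540 nm. IC50 came from curve fitting.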

[13] = Induction of apoptosis in human PDAC-2 cells assessed as fold change in apoptotic rate at IC50 measured after 72 hrs by Annexin-V/FITC staining based assay relative to control; format: functional
Outline: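 Then paraformaldehyde-fixed and stained with annexin V/FITC in HEPES/NaCl/CaCl2 buffer, pH 7.4. Fluorescence read at ex 485/em 535 nm, normalised to cell number by crystal violet (595 nm). Expressed relative to untreated control (=1). Triplicate, mean ± SEM.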

[14] = test system: PDAC-3; experiment: Induction of apoptosis in human PDAC-3 cells assessed as reduction in Bcl-2 […] expression at 5 times IC50 incubated for 24 hrs by qRT-PCR analysis; format: functional, cell-based
[15] = test system: PDAC-3; experiment: Antimigratory activity against human PDAC-3 cells assessed as reduction in MMP9 expression at 5 times IC50 incubated for 24 hrs by qRT-PCR analysis; format: functional, cell-based
[16] = test system: PDAC-3; experiment: Synergistic antiproliferative activity against human PDAC-3 cells assessed as increase in ENT1 expression at 5 times IC50 incubated for 24 hrs in presence of gemcitabine by qRT-PCR analysis; format: functional, cell-based

## O=C(c1ccc(Sc2cccc(C(F)(F)F)c2)cc1)C1CCN(C(=O)c2cc(O)ccc2F)CC1
[1]
  half-life at 3000 µM: > 24 h
[2]
  Stability: > 24 h
[3]
  R%: 52.6%
[4]
  Stability: > 24 h
[5]
  logS0: < -8.702
  solubility: < 1 ng/mL

## Nc1ccn([C@@H]2O[C@H](CO)[C@@H](O)C2(F)F)c(=O)n1
[6]
  Activity: Active
[7]
  Activity: Active

## NC(=O)c1cccc(-c2cccc(OC(=O)NC3CCCCC3)c2)c1
[8]
  inhibition: Active

## O=C(OC(C(F)(F)F)C(F)(F)F)N1CCN(Cc2ccc(C(F)(F)F)cc2N2CCCC2)CC1
[9]
  Activity: Active
[6]
  Activity: Active
[7]
  Activity: Active

## CCCCCCCCCCC[C@@H](C[C@@H]1OC(=O)[C@H]1CCCCCC)OC(=O)[C@H](CC(C)C)NC=O
[10]
  inhibition: Active
[11]
  inhibition: Active

## O=C(c1cc(O)ccc1F)N1CCC(Cc2cccc(Oc3cc(C(F)(F)F)ccn3)c2)CC1
[1]
  half-life at 3000 µM: > 24 h
[2]
  Stability: > 24 h
[3]
  R%: 38.9%
[12]
  IC50 at 72 h: > 20 µM
[4]
  Stability: > 24 h
[6]
  Activity: Active
[13]
  fold change (FC): 4
[7]
  Activity: Active
[14]
  Activity: Active
[15]
  Activity: Active
[16]
  Activity: Active
[5]
  logS0: < -8.676
  solubility: < 1 ng/mL

## CN(Cc1cccc(-c2ccncc2)c1)C(=O)Oc1ccc(-c2ccc(C(N)=O)cc2)cc1
[10]
  inhibition: Active

## O=C(Oc1ccc([N+](=O)[O-])cc1)N1CCC(C(O)(c2ccc3c(c2)OCO3)c2ccc3c(c2)OCO3)CC1
[9]
  Activity: Active
[6]
  Activity: Active
[7]
  Activity: Active
